ChEMBL document CHEMBL3616436, “Synthesis, cytotoxicity and antimicrobial activity of thiourea derivatives incorporating 3-(trifluoromethyl)phenyl moiety” (Eur J Med Chem, 2015)
≈ marks a conversion by molar mass, not a printed value. Calls of active or inactive are those of the source. The rule behind the calls is not given here.

Experiments:
[1] = test system: Pseudomonas aeruginosa; assay: Antimicrobial activity against Pseudomonas aeruginosa NCTC 6749 after 18 hrs by twofold serial microdilution method; type: functional, organism-based
[2] = test system: Escherichia coli; assay: Antimicrobial activity against Escherichia coli ATCC 10538 after 18 hrs by twofold serial microdilution method; type: functional, organism-based
[3] = Cytotoxicity against BHK cells assessed as cell viability after 48 to 96 hrs by MTT assay; type: cell-based, Mesocricetus auratus; details: hamster
[4] = test system: Candida albicans; assay: Antimicrobial activity against Candida albicans ATCC 90028 after 24 hrs by twofold serial microdilution method; type: functional, organism-based
[5] = test system: Human immunodeficiency virus 1; assay: Antiviral activity against HIV1 3B infected in human MT4 cells assessed as protection against virus-induced cytopathogenicity by MTT assay; type: functional, organism-based; details: Human immunodeficiency virus 1, 3B
[6] = test system: Mycobacterium tuberculosis; assay: Antimycobacterial activity against drug-sensitive Mycobacterium tuberculosis Spec. 192; type: functional
Summary of the method: (§1)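 Classical test-tube successive-dilution method in Youmans' modification of Proskauer and Beck liquid medium with 10% bovine serum. Inoculum came from 14-day cultures. DMSO stock was 10 mg/mL, diluted geometrically in medium. Tubes were incubated at 37 °C. Concentrations tested were 3.1, 6.2, 12.5, 25, 50 and 100 µg/ml. MIC is the minimum concentration inhibiting growth relative to compound-free tubes.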

[7] = test system: Mammalian orthoreovirus 1; assay: Antiviral activity against Reovirus type-1 ATCC VR-214 infected in BHK cells assessed as protection against virus-induced cytopathogenicity after 3 to 4 days by MTT assay; type: functional, cell-based; details: Mammalian orthoreovirus 1, ATCC VR-214, BHK
Summary of the method: (§2)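 Cells seeded in 96-well plates (BHK 5x10^4, MDBK 3x10^4 cells/well), grown overnight to confluence, infected at m.o.i. 0.01 (BHK for Reo-1, MDBK for BVDV); serial compound dilutions in maintenance medium with 0.5% inactivated FBS added after 1 h; viability by MTT after 3–4 days at 37°C; EC50 for 50% protection by linear regression.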

[8] = test system: Vesicular stomatitis virus; assay: Antiviral activity against Vesicular stomatitis virus ATCC VR 1540 infected in African green monkey Vero 76 cells assessed as reduction of virus-plaque formation after 2 days by crystal violet staining; type: functional, organism-based; details: ATCC VR 1540, Vero, 48 h
[9] = test system: Bordetella bronchiseptica; assay: Antimicrobial activity against Bordetella bronchiseptica ATCC 4617 after 18 hrs by twofold serial microdilution method; type: functional, organism-based
[10] = Cytotoxicity against African green monkey Vero 76 cells assessed as cell viability after 48 to 96 hrs by crystal violet staining; type: cell-based; details: chlorocebus sabaeus
[11] = test system: Pseudomonas aeruginosa; assay: Antimicrobial activity against Pseudomonas aeruginosa ATCC 15442 after 18 hrs by twofold serial microdilution method; type: functional, organism-based
[12] = test system: Poliovirus 1; assay: Antiviral activity against Poliovirus type 1 ATCC VR-1562 infected in African green monkey Vero 76 cells assessed as reduction of virus-plaque formation after 2 days by crystal violet staining; type: functional, organism-based; details: Enterovirus C, ATCC VR-1562, Vero, 48 h
[13] = test system: Escherichia coli; assay: Antimicrobial activity against Escherichia coli NCTC 8196 after 18 hrs by twofold serial microdilution method; type: functional, organism-based
[14] = test system: Yellow fever virus; assay: Antiviral activity against Yellow fever virus 17D infected in BHK cells assessed as protection against virus-induced cytopathogenicity after 3 to 4 days by MTT assay; type: functional, cell-based
[15] = Cytotoxicity against human MT4 cells; type: cell-based
[16] = test system: Candida albicans; assay: Antimicrobial activity against Candida albicans ATCC 10231 after 24 hrs by twofold serial microdilution method; type: functional, organism-based
[17] = test system: Escherichia coli; assay: Antimicrobial activity against Escherichia coli ATCC 25922 after 18 hrs by twofold serial microdilution method; type: functional, organism-based
[18] = test system: Mycobacterium tuberculosis; assay: Antimycobacterial activity against Mycobacterium tuberculosis H37Rv ATCC 25618; type: functional; summary of the method: as §1
[19] = test system: Coxsackievirus B5; assay: Antiviral activity against Human coxsackievirus B5 ATCC VR-29 infected in African green monkey Vero 76 cells assessed as reduction of virus-plaque formation after 3 days by crystal violet staining; type: functional, organism-based; details: Enterovirus B, ATCC VR-29, Vero, 72 h
Summary of the method: (§3)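 Plaque reduction: Vero-76 at 2x10^5 cells/well grown to confluent monolayers, infected 2 h at 50–100 PFU/well; after removing unadsorbed virus, overlay of D-MEM, 1% inactivated FBS, 0.75% methylcellulose with or without serial compound dilutions; 3 days at 37°C, fixed and stained with crystal violet in 50% ethanol, plaques counted; EC50 by linear regression.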

[20] = Antiviral activity against Bovine viral diarrhea virus 1-NADL ATCC VR-534 infected in MDBK cells assessed as protection against virus-induced cytopathogenicity after 3 to 4 days by MTT assay; type: functional, cell-based; details: Bovine viral diarrhea virus isolates and strains, ATCC VR-534, MDBK; summary of the method: as §2
[21] = test system: Human alphaherpesvirus 1; assay: Antiviral activity against Human herpesvirus 1 KOS ATCC VR-1493 infected in African green monkey Vero 76 cells assessed as reduction of virus-plaque formation after 3 days by crystal violet staining; type: functional, organism-based; details: Human alphaherpesvirus 1, KOS ATCC VR1493, Vero, 72 h; summary of the method: as §3
[22] = test system: Vaccinia virus; assay: Antiviral activity against Human Vaccinia virus ATCC VR-1549 infected in African green monkey Vero 76 cells assessed as reduction of virus-plaque formation after 3 days by crystal violet staining; type: functional, organism-based; details: Orthopoxvirus vaccinia, ATCC VR-1549, Vero, 72 h
[23] = test system: Candida parapsilosis; assay: Antimicrobial activity against Candida parapsilosis ATCC 22019 after 24 hrs by twofold serial microdilution method; type: functional, organism-based
[24] = test system: Pseudomonas aeruginosa; assay: Antimicrobial activity against Pseudomonas aeruginosa ATCC 27863 after 18 hrs by twofold serial microdilution method; type: functional, organism-based
[25] = Cytotoxicity against bovine MDBK cells assessed as cell viability after 48 to 96 hrs by MTT assay; type: cell-based, Bos taurus; details: cattle
[26] = test system: CCRF-SB; assay: Cytotoxicity against human CCRF-SB cells after 96 hrs by MTT assay; type: functional
Summary of the method: (§4)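 Leukaemia/lymphoma lines seeded at 1×10^5 cells/ml in RPMI-1640 with 10% FCS and penicillin/streptomycin; incubated with serial dilutions at 37°C, 5% CO2; viability by MTT after 96 h; value is concentration reducing proliferation by 50%, with untreated controls undergoing at least three rounds of multiplication.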

[27] = test system: Micrococcus luteus; assay: Antimicrobial activity against Micrococcus luteus ATCC 9341 at 400 ug after 18 hrs by disc-diffusion method; type: functional; details: ATCC 9341, 18 h, read-out: IZ
Summary of the method: (§5)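 Disc diffusion on Mueller-Hinton II agar per CLSI; 9 mm paper discs loaded with 400 µg compound from DMSO solution, dried, placed on agar; growth inhibition zone diameter read after 18 h at 35°C.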

[28] = test system: Staphylococcus aureus; assay: Antimicrobial activity against Staphylococcus aureus ATCC 6538 after 18 hrs by twofold serial microdilution method; type: functional; details: ATCC 6538, 18 h
[29] = test system: Staphylococcus epidermidis; assay: Antimicrobial activity against Staphylococcus epidermidis ATCC 35984 at 400 ug after 18 hrs by disc-diffusion method; type: functional; details: ATCC 35984, 18 h, read-out: IZ; summary of the method: as §5
[30] = test system: CCRF-CEM; assay: Cytotoxicity against human CCRF-CEM cells after 96 hrs by MTT assay; type: functional; summary of the method: as §4
[31] = test system: Enterococcus hirae; assay: Antimicrobial activity against Enterococcus hirae ATCC 10541 at 400 ug after 18 hrs by disc-diffusion method; type: functional; summary of the method: as §5
[32] = test system: Staphylococcus epidermidis; assay: Antimicrobial activity against Staphylococcus epidermidis ATCC 35984 after 18 hrs by twofold serial microdilution method; type: functional; details: ATCC 35984, 18 h
[33] = test system: Staphylococcus aureus; assay: Antimicrobial activity against Staphylococcus aureus ATCC 29213 after 18 hrs by twofold serial microdilution method; type: functional; details: ATCC 29213, 18 h
[34] = test system: Bacillus subtilis; assay: Antimicrobial activity against Bacillus subtilis ATCC 6633 at 400 ug after 18 hrs by disc-diffusion method; type: functional; details: ATCC 6633, 18 h, read-out: IZ; summary of the method: as §5
[35] = test system: Staphylococcus aureus; assay: Antimicrobial activity against Staphylococcus aureus ATCC 25923 at 400 ug after 18 hrs by disc-diffusion method; type: functional; details: ATCC 25923, 18 h, read-out: IZ; summary of the method: as §5
[36] = test system: Micrococcus luteus; assay: Antimicrobial activity against Micrococcus luteus ATCC 10240 at 400 ug after 18 hrs by disc-diffusion method; type: functional; details: ATCC 10240, 18 h, read-out: IZ; summary of the method: as §5
[37] = test system: Staphylococcus epidermidis; assay: Antimicrobial activity against Staphylococcus epidermidis ATCC 12228 after 18 hrs by twofold serial microdilution method; type: functional; details: ATCC 12228, 18 h
[38] = test system: Enterococcus faecalis; assay: Antimicrobial activity against Enterococcus faecalis ATCC 29212 at 400 ug after 18 hrs by disc-diffusion method; type: functional; summary of the method: as §5
[39] = test system: WIL2-NS; assay: Cytotoxicity against human WIL2-NS cells after 96 hrs by MTT assay; type: functional; summary of the method: as §4
[40] = test system: Staphylococcus aureus; assay: Antimicrobial activity against Staphylococcus aureus ATCC 6538 at 400 ug after 18 hrs by disc-diffusion method; type: functional; details: ATCC 6538, 18 h, read-out: IZ; summary of the method: as §5
[41] = test system: Staphylococcus aureus; assay: Antimicrobial activity against Staphylococcus aureus ATCC 29213 at 400 ug after 18 hrs by disc-diffusion method; type: functional; details: ATCC 29213, 18 h, read-out: IZ; summary of the method: as §5
[42] = test system: Bacillus cereus; assay: Antimicrobial activity against Bacillus cereus ATCC 11778 at 400 ug after 18 hrs by disc-diffusion method; type: functional; details: ATCC 11778, 18 h, read-out: IZ; summary of the method: as §5
[43] = test system: Staphylococcus epidermidis; assay: Antimicrobial activity against Staphylococcus epidermidis ATCC 12228 at 400 ug after 18 hrs by disc-diffusion method; type: functional; details: ATCC 12228, 18 h, read-out: IZ; summary of the method: as §5
[44] = test system: Staphylococcus aureus; assay: Antimicrobial activity against Staphylococcus aureus NCTC 4163 after 18 hrs by twofold serial microdilution method; type: functional; details: NCTC 4163, 18 h
[45] = test system: Staphylococcus aureus; assay: Antimicrobial activity against Staphylococcus aureus NCTC 4163 at 400 ug after 18 hrs by disc-diffusion method; type: functional; details: NCTC 4163, 18 h, read-out: IZ; summary of the method: as §5
[46] = test system: Staphylococcus aureus; assay: Antimicrobial activity against Staphylococcus aureus ATCC 25923 after 18 hrs by twofold serial microdilution method; type: functional; details: ATCC 25923, 18 h
[47] = test system: Proteus vulgaris; assay: Antimicrobial activity against Proteus vulgaris NCTC 4635 at 400 ug after 18 hrs by disc-diffusion method; type: functional; summary of the method: as §5

Cc1ccc(NC(=S)Nc2cccc(C(F)(F)F)c2)cc1Cl
Activity [1]: inactive
Activity [2]: inactive
CC50 [3]: 10 µM
Activity [4]: inactive
EC50 [5]: > 20 µM
MIC [6]: > 100 µg/mL
EC50 [7]: > 10 µM
EC50 [8]: > 20 µM
Activity [9]: inactive
CC50 [10]: 20 µM
Activity [11]: inactive
EC50 [12]: > 20 µM
Activity [13]: inactive
EC50 [14]: > 10 µM
CC50 [15]: 20 µM
Activity [16]: inactive
Activity [17]: inactive
MIC [18]: > 100 µg/mL
EC50 [19]: > 20 µM
EC50 [20]: > 10 µM
EC50 [21]: > 20 µM
EC50 [22]: > 20 µM
Activity [23]: inactive
Activity [24]: inactive
CC50 [25]: 10 µM

N#Cc1ccc(NC(=S)Nc2cccc(C(F)(F)F)c2)cc1
CC50 [26]: 8.3 µM
zone of inhibition at 400 µg/disc [27]: 18 mm
MIC [28]: 64 µg/mL (≈ 199 µM)
zone of inhibition at 400 µg/disc [29]: 20 mm
CC50 [30]: 8.7 µM
CC50 [3]: 9.5 µM
inhibition zone (IZ) [31]: inactive
MIC [32]: 64 µg/mL (≈ 199 µM)
MIC [33]: 64 µg/mL (≈ 199 µM)
EC50 [5]: > 7 µM
MIC [6]: > 100 µg/mL
EC50 [7]: > 9.5 µM
EC50 [8]: > 10 µM
zone of inhibition at 400 µg/disc [34]: 19 mm
zone of inhibition at 400 µg/disc [35]: 19 mm
CC50 [10]: 10 µM
EC50 [12]: > 10 µM
zone of inhibition at 400 µg/disc [36]: 16 mm
MIC [37]: 64 µg/mL (≈ 199 µM)
EC50 [14]: > 9.5 µM
inhibition zone (IZ) [38]: inactive
CC50 [15]: 7 µM
CC50 [39]: 9.2 µM
zone of inhibition at 400 µg/disc [40]: 22 mm
zone of inhibition at 400 µg/disc [41]: 18 mm
MIC [18]: > 100 µg/mL
EC50 [19]: > 10 µM
EC50 [20]: > 10 µM
EC50 [21]: > 10 µM
EC50 [22]: > 10 µM
zone of inhibition at 400 µg/disc [42]: 19 mm
zone of inhibition at 400 µg/disc [43]: 18 mm
MIC [44]: 128 µg/mL (≈ 398 µM)
zone of inhibition at 400 µg/disc [45]: 20 mm
MIC [46]: 64 µg/mL (≈ 199 µM)
CC50 [25]: 10 µM
inhibition zone (IZ) [47]: inactive
